19 compounds from ChEMBL document CHEMBL1131208, “Substituted 2-iminopiperidines as inhibitors of human nitric oxide synthase isoforms” (J Med Chem, 1998) can be followed below.

The IC50 is the midpoint of a concentration-inhibition curve. Read a high IC50 as weaker potency. As usually defined, the inhibition in vivo is the drop in the measured response relative to a control, in per cent.

The structures appear in SMILES notation.

Experiment [1] addresses T1, Nitric oxide synthase 3 (Homo sapiens, UniProt P29474).
T1 sequence (P29474 whole entry): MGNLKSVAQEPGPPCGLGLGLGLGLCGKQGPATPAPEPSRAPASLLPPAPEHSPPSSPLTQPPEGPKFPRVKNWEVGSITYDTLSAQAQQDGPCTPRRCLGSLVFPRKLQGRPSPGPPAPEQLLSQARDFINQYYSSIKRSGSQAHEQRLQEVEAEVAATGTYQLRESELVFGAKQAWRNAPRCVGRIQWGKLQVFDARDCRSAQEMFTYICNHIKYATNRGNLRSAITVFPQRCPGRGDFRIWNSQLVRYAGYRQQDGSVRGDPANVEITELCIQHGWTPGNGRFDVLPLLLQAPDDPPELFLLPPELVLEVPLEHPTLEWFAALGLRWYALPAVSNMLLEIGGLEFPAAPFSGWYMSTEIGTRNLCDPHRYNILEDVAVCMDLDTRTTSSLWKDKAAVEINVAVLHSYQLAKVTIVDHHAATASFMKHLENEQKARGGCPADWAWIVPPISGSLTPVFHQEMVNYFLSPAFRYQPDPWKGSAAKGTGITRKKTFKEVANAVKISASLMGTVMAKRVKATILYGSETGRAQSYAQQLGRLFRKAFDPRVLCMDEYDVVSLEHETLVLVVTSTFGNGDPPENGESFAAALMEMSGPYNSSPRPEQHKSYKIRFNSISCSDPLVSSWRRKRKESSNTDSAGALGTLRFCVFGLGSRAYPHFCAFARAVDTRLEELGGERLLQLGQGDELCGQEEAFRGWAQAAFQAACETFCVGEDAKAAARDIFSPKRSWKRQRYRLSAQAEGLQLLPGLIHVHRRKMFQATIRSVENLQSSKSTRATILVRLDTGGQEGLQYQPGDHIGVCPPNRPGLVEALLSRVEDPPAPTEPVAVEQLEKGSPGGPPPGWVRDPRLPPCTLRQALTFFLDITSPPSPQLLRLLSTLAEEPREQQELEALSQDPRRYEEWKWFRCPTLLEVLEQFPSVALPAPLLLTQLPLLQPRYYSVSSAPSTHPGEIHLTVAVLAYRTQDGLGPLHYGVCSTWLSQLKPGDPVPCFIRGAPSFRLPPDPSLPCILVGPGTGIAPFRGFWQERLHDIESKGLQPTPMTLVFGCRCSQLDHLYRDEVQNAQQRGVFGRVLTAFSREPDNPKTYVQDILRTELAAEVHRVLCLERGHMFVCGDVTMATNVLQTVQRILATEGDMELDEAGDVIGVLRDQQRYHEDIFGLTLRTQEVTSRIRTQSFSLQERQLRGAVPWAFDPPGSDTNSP
The experiment is described as follows: inhibition of human endothelial constitutive Endothelial nitric oxide synthase (heNOS).

For experiment [2], the target named is Nitric oxide synthase, inducible (Homo sapiens, UniProt P35228). The experiment in a line: Inhibition of human Inducible nitric oxide synthase.
Experiment [3] has as its target Nitric oxide synthase (inducible and endothelial) (Homo sapiens) (UniProt P35228+P29474). The experiment is described as follows: Selectivity is the ratio between the IC50 values of heNOS and hiNOS. It counts as protein assay. The method, boiled down: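 Recombinant human iNOS/eNOS expressed in Sf9 cells (baculovirus), partially purified by DEAE-Sepharose. Eight inhibitor concentrations were tested with 30 μM final L-arginine containing [3H]arginine, in Tris pH 7.6 with BSA, DTT, CaCl2, FAD, tetrahydrobiopterin and NADPH, 15 min at 37 °C. eNOS also had 40 nM calmodulin. [3H]citrulline was separated on cation-exchange resin and counted. Assays were run at least in duplicate; IC50 was derived.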

Experiment [4] concerns the target Nitric oxide synthase 1 (Homo sapiens, UniProt P29475). The experiment is described as follows: Inhibition of human Neuronal nitric oxide synthase.
Experiment [5] has as its system Rattus norvegicus. The experiment in a line: Compound at an oral dose of 10 mg/Kg was tested in vivo for the inhibition of plasma nitrite levels in LPS-treated rats. The class given is functional. The method, boiled down:
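Male Lewis rats dosed orally 1 h before intraperitoneal LPS (10–12.5 mg/kg) to induce iNOS. Plasma nitrite/nitrate measured 5 h after LPS by fluorometric assay. Percent inhibition is relative to LPS-only versus saline controls; n = 6 animals/dose.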

Nitric oxide synthase 1, sequence (P29475 whole entry): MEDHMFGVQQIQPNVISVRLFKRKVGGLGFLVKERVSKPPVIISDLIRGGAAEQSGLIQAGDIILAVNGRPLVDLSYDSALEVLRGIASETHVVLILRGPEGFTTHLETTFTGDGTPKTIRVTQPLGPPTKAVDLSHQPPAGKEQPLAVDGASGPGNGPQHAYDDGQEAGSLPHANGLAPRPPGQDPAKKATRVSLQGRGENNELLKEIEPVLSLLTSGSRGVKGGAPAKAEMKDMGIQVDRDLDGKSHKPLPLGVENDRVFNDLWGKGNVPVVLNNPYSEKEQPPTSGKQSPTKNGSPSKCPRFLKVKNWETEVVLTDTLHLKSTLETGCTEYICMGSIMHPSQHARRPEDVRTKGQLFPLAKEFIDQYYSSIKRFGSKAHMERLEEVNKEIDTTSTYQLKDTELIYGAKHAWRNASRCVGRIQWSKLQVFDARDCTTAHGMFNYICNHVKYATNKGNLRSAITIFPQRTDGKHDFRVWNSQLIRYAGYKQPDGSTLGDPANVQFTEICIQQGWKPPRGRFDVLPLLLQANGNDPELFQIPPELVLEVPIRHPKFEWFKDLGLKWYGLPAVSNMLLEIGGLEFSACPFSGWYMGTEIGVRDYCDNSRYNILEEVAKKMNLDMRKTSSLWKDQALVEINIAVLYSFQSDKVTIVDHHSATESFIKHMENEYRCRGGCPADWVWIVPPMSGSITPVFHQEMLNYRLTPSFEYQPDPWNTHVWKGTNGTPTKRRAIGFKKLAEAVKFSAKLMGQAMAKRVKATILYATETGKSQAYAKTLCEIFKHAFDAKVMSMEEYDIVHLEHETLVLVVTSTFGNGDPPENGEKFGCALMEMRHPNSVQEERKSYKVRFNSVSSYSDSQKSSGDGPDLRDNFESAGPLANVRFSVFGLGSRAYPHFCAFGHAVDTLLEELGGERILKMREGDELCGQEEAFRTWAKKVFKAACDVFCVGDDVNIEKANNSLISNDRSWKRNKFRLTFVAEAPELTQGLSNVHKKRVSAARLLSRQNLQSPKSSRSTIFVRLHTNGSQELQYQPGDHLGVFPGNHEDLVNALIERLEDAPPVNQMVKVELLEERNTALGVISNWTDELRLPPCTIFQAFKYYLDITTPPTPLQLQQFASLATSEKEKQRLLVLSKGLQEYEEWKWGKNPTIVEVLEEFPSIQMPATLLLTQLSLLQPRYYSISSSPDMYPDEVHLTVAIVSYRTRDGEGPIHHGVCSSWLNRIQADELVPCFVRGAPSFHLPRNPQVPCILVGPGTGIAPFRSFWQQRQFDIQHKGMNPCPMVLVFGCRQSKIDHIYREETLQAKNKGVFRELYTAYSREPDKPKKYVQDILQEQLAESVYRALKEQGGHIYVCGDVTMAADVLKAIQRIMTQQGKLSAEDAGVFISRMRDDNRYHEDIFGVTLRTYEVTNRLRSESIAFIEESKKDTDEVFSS
Nitric oxide synthase, inducible, sequence (P35228 whole entry): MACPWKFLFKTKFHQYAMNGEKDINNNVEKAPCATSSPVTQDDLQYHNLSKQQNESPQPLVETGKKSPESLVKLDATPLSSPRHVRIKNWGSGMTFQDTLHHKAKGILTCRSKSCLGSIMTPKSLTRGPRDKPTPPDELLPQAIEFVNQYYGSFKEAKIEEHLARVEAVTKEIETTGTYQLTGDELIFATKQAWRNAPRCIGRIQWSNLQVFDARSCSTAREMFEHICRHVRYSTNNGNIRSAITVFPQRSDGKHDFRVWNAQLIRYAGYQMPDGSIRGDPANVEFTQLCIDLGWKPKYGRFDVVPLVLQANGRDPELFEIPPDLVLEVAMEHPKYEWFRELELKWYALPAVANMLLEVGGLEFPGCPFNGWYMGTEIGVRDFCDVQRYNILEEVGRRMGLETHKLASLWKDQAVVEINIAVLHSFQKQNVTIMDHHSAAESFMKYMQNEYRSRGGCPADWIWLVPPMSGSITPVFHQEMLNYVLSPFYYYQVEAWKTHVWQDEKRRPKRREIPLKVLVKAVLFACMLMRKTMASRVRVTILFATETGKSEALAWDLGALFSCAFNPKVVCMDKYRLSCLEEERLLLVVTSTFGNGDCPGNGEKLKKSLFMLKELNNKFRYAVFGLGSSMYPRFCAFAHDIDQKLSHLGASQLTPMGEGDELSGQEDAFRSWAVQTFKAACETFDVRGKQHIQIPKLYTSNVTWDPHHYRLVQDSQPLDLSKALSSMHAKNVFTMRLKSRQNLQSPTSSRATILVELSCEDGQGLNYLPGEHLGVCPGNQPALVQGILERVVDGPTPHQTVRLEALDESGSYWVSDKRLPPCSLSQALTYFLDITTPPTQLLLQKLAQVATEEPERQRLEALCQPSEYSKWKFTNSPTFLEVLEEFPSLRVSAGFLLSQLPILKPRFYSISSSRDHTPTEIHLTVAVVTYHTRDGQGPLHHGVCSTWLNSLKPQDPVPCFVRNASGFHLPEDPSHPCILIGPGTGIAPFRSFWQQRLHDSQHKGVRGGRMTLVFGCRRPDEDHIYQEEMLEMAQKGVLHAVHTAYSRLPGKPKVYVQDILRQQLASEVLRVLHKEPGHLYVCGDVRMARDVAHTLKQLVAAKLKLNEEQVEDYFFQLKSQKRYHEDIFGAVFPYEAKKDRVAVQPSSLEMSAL
Nitric oxide synthase (inducible and endothelial) (Homo sapiens), sequence (P35228 whole entry, looked up, one chain of several): as the sequence (P35228 whole entry) above

For `CC1CCC(N)=NC1` (stereo not given), the IC50 was determined as 58 µM in experiment [1] and 5.1 µM in experiment [2].

As for `NC1=NC(C(F)(F)F)CCC1` (stereo not given), the Selectivity in experiment [3] stood at 4. Besides, the figures for the IC50 in experiment [1], in experiment [2] and in experiment [4] were 2 µM, 0.5 µM and 0.5 µM, respectively.

`CCCC1CCN=C(N)C1` (stereo not given): the IC50 in experiment [1], in experiment [2] and in experiment [4] was over 100 µM throughout.

For `CNC1=NCCCC1`, the IC50 in experiment [1], in experiment [2] and in experiment [4] was over 100 µM throughout.

In the case of `CC1CC(N)=NC(C)C1` (stereo not given), the Selectivity in experiment [3] was 4. Also, the IC50 worked out at 0.3 µM in experiment [1], 0.08 µM in experiment [2] and 0.06 µM in experiment [4]. In experiment [5], this compound showed an inhibition in vivo at 10 mg/kg of 98%.

Regarding `CC1CCCN=C1N` (stereo not given), in experiment [3], the Selectivity is 0.5. For the same compound, the values for the IC50 in experiment [1], in experiment [2] and in experiment [4] were 3 µM, 6 µM and 0.7 µM, respectively.

In the case of `CC1CCCC(N)=N1` (stereo not given), the Selectivity in experiment [3] was 1. Also, the IC50 in experiment [1] was found to be 0.6 µM; in experiment [2], 0.5 µM; in experiment [4], 0.4 µM.

Turning to `NC1=Nc2ccccc2CC1`, the Selectivity in experiment [3] came out at 2. The results for the IC50 in experiment [1], in experiment [2] and in experiment [4] were 218 µM, 99 µM and 28 µM, respectively.

For the compound `NC1=NC(C2CCCCC2)CCC1` (stereo not given), the Selectivity in experiment [3] was found to be 16. The IC50 stood at 142 µM in experiment [1], 8.7 µM in experiment [2] and 5.3 µM in experiment [4]. In addition, the inhibition in vivo at 10 mg/kg in experiment [5] came to 18%.

Take `CC1(C)CCN=C(N)C1`: the Selectivity in experiment [3] was 1.6. For the same compound, the figures for the IC50 in experiment [1], in experiment [2] and in experiment [4] were 5.3 µM, 3.4 µM and 5.9 µM, respectively.

Take `CN1CCCCC1=N`: the IC50 in experiment [1], in experiment [2] and in experiment [4] was over 100 µM each time.

Regarding `NC1=NCCC(C(F)(F)F)C1` (stereo not given), the Selectivity in experiment [3] was determined as 15. Also, the results for the IC50 in experiment [1], in experiment [2] and in experiment [4] were 47 µM, 3.2 µM and 3.3 µM, respectively. Testing at 10 mg/kg in experiment [5] gave an inhibition in vivo of 24%.

Take `NC1=NC(Cc2ccccc2)CCC1` (stereo not given): the IC50 in experiment [4] came out at 0.9 µM.

Turning to `CC1CCN=C(N)C1` (stereo not given), the inhibition in vivo at 10 mg/kg in experiment [5] worked out at 87%. In experiment [2], the IC50 stood at 0.1 µM.

`CCCC1CCCC(N)=N1` (stereo not given): the Selectivity in experiment [3] came to 11. The figures for the IC50 in experiment [1], in experiment [2] and in experiment [4] were 2.2 µM, 0.2 µM and 0.5 µM, respectively.

For `NC1=NC(CC2CCCCC2)CCC1` (stereo not given), the Selectivity in experiment [3] was found to be 64.

Consider `CCC1CCN=C(N)C1` (stereo not given), for which the Selectivity in experiment [3] was found to be 5.

Compound `N=C1CCCCN1` yielded an inhibition in vivo at 10 mg/kg in experiment [5] of 62%. The same compound displayed an IC50 in experiment [2] of 1.1 µM.

With `CCC1CCNC(=N)C1` (stereo not given), the IC50 stood at 13 µM in experiment [1], 2.6 µM in experiment [2] and 1.6 µM in experiment [4].
